IMP-1 inhibitor = IMP-1 metallo-beta-lactamase inhibitors, primary screen, biochemical, epi-absorbance readout, Pseudomonas aeruginosa enzyme; purified IMP-1, nitrocefin hydrolysis, epi-absorbance fluorescence; inhibition, % at 5.6 µM; metallo-beta-lactamase IMP-1 (Pseudomonas aeruginosa); actives 0.45% (n = 290,000);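 active means inhibition above the mean plus 3 SD of all compounds in the same screening run, cut at about 4.5% in these data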
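System: purified recombinant IMP-1 beta-lactamase. Medium: Zinc- and detergent-supplemented HEPES buffer, pH 7.1. Compound: one 5.6 µM dose […]. Schedule: 15 min preincubation plus 25 min reaction at 25 °C. Technique: Epi-absorbance fluorescence, 480 nm excitation, 530 nm emission.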
T cell HTS = modulators of CD8 T cell-vesicle binding, primary screen, mouse 2C CD8+ T cells, flow cytometry; response (vesicle binding), % at 7 µM; actives 0.068% (n = 330,000); 2C CD8+ T cell-vesicle binding; stronger effect = lower value;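 active means response, share of CD8 T cells binding vesicles, and their 90th percentile fluorescence all below set limits, cut at about 80% in these data, passing the limit was not always enough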;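 further: values below 100% mean blocked vesicle binding to the CD8+ T cells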
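Assay system – 2C mouse CD8+ T cells · Also added – QL9-loaded Drosophila micro-vesicles · Timing – Cell–vesicle co-incubation 1.5 h at 37 °C, staining 20 min on ice · Signal – flow cytometry of vesicle-bound cells · Measure – percent CD8+ FL2 mean versus row control · Controls – Peptide-free naked vesicles (low) and QL9 vesicles with 0.7% DMSO vehicle (high)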
Fh CTSL1 inh = Fasciola hepatica cathepsin L1 inhibitors, primary screen, counter-screen for PFM18AAP inhibitor project, biochemical, QFRET, fluorogenic peptide substrate | recombinant F. hepatica cathepsin L1, Z-Leu-Arg-MCA fluorescence | inhibition, % at 5.96 µM | actives 0.49% (n = 300,000);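 active means inhibition above the mean of all tested compounds plus 3 SD, set per screening campaign, cut at about 17% in these data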
UBC9 SUMO inh = inhibitors of in vitro SUMOylation cascade, primary screen, biochemical, HTRF, uHTS. SUMO-conjugating enzyme UBC9 (Homo sapiens), P63279. HTRF SUMOylation assay, SAE1/SAE2 + UBC9. inhibition, % at 35 µM. actives 0.36% (n = 290,000); in the data active means inhibition above about 50%, passing the limit was not always enough
Target sequence (P63279 whole entry, looked up): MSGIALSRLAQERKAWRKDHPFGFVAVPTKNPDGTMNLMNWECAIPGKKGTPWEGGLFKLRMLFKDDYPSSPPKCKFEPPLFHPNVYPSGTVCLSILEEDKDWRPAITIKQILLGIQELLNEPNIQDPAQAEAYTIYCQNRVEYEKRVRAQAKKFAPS
p-CIP stab down = p/CIP-EGFP fusion destabilizers, primary screen, fluorescence, F442A cells. actives 0.01% (n = 290,000). Q05BA5. decrease of EGFP signal, % at 10 µM. AID 1984, 2009. 16 h;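 active means EGFP signal decrease of at least 30% at 10 µM or well 3 SD below plate mean, unless failing retest; inactive means the rest, including hits failing retest or dose response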
VIM-2 inh = VIM-2 metallo-beta-lactamase inhibitors, primary screen, biochemical, epi-absorbance readout, Pseudomonas aeruginosa enzyme. inhibition, % at 5.6 µM. actives 0.89% (n = 290,000). AID 1527, 2009. purified VIM-2, nitrocefin hydrolysis, epi-absorbance fluorescence;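 active means inhibition above the mean of all tested compounds plus 3 SD, cutoff set per screening run, cut at about 7.5% in these data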;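 further: red hydrolysis product quenches plate fluorescence so inhibitors raise well fluorescence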
A number is an active result; – = inactive; · = no result shown. Hits are enriched below; roughly 1.9% of the tested compounds scored in any of these assays.

SMILES	IMP-1 inhibitor	T cell HTS	Fh CTSL1 inh	UBC9 SUMO inh	p-CIP stab down	VIM-2 inh
CCN(C(=O)COc1ccccc1[N+](=O)[O-])C1CCS(=O)(=O)C1 (stereo not given)	–	–	–	–	–	–
CNC(=O)/C(C#N)=C/c1cn(CC(=O)NCc2ccco2)c2ccccc12	–	–	–	–	–	–
O=C(COC(=O)c1ccc(NS(=O)(=O)c2cccs2)cc1)Nc1nc2c(F)c(F)c(F)cc2s1	–	·	·	80	–	–
NC(=O)C1CCN(C(=O)COc2ccc3c4c(c(=O)oc3c2)CCCC4)CC1	–	–	–	–	–	11.2
On1c(-c2ccccc2)nc2ccc(Cl)cc21	5.2	–	–	–	–	–
O=C(O)c1cccnc1C(=O)N1CCc2c([nH]c3ccccc23)C1C(F)(F)F (stereo not given)	–	–	–	–	–	9.4
N#Cc1c2c(c(NCc3cccnc3)n3c1nc1ccccc13)CCC2	–	–	–	–	–	12
Cc1ccc2cc3cc(C(=O)NCCCN4CCCC4)oc3nc2c1	–	–	–	–	–	–
COc1ccc(Sc2nc(-c3ccccn3)ncc2OC)cc1	–	–	–	–	–	7.9
CCc1c(C)c2cc(Cl)c(O)c(CN(C)C)c2oc1=O	7.6	–	–	51.1	–	–
Cc1cc(C)n2nc(CC(=O)NNC(=O)c3ccc(N(C)C)cc3)nc2n1	–	–	36.3	–	–	–
O=C1c2cccc3cccc(c23)C(=O)N1c1ccc(O)cc1	–	–	–	–	–	8.4
CC(C)(C)c1cc[n+](C2=C([O-])c3ccccc3C(=O)/C2=N\S(=O)(=O)c2cccs2)cc1	7.0	–	24	–	·	–
COc1cc(Br)c(CC(=O)NC2CC2)cc1OC	–	–	–	–	–	–
COc1ccc(-c2nnc(N3CCOCC3)c3ccccc23)cc1	–	–	19.1	–	–	–
O=C(/C=C\c1ccc(-c2ccccc2)o1)c1ccccc1	–	–	66	–	–	–
Cc1ccc(N2C(=O)c3cccc4cccc(c34)C2=O)cc1	–	–	–	–	–	–
Cc1ccn2cc(CCNS(=O)(=O)c3ccc4ccccc4c3)nc2c1	–	–	30	–	–	–
COc1ccccc1N1C(=O)C(Cl)=C(Nc2ccccc2O)C1=O	–	·	·	–	–	–
CNC(=O)Nc1ccccc1C(=O)Nc1ccccc1	–	–	–	–	–	–
CCN(CC)c1ccc(/C=C(\C#N)c2ccccn2)cc1	–	–	–	–	–	–
N#Cc1ccccc1S(=O)(=O)N1CCN(C(=O)Cc2coc3cc(O)ccc23)CC1	·	–	·	·	·	·
CC(C)(CNC(=O)c1cc2c(s1)CCCC2)N1CCOCC1	·	68.5	–	·	·	·
Cc1csc(=O)n1CC(=O)OCC(=O)c1c(N)n(CC(C)C)c(=O)n(C)c1=O	·	–	–	·	·	·
O=c1[nH]c(C(Cl)Cl)nc2sc3c(c12)CCN(Cc1ccccc1)C3	11	–	–	–	–	–
SMILES	IMP-1 inhibitor	T cell HTS	Fh CTSL1 inh	UBC9 SUMO inh	p-CIP stab down	VIM-2 inh
COC(=O)c1ccc(COc2ccc(-c3nnn(CC(=O)NC(C)(C)C)n3)cc2)cc1	–	–	–	–	–	–
CCOC(=O)c1ccc(-n2c(CCC(=O)O)ccc2-c2ccc(F)cc2)cc1	–	–	–	–	–	–
CCN1CCN(C(=O)/C=C/c2cccc(Cl)c2)CC1	–	–	–	–	–	–
O=C(CNC(=O)c1ccc(S(=O)(=O)N2CCCC2)cc1)N/N=C/c1ccc(Cl)cc1Cl	–	–	–	–	–	–
Cc1ccc(NC(=O)CN2CCN(CCN=CC3=C(O)CC(c4ccc(C)cc4)CC3=O)CC2)cc1 (stereo not given)	–	–	–	–	–	–
Cc1cc(C)c(S(=O)(=O)/N=C2\C=C(Nc3ccc(C(=O)O)cc3)C(=O)c3ccccc32)c(C)c1	–	–	25	–	–	–
NS(=O)(=O)c1ccc(NC(=O)COC(=O)c2ccc([N+](=O)[O-])s2)cc1	–	–	68	–	–	–
CCN(CC)S(=O)(=O)c1ccc(C(=O)/C=C/c2ccc(-c3ccc([N+](=O)[O-])cc3)o2)cc1	–	–	–	–	–	–
COc1cccc(/C=C2\SC(=S)N(CCC(=O)NC3C=CS(=O)(=O)C3)C2=O)c1 (stereo not given)	8.2	–	–	–	–	–
COc1ccc(C2=NOC(C(=O)N3CCN(C(=O)c4ccco4)CC3)C2)cc1OC (stereo not given)	–	–	–	–	–	–
COc1nc(N)nc(NC(=O)c2cccs2)c1N=O	·	–	50	·	·	·
Cc1ccc(S(=O)(=O)N(C)C)cc1NC(=S)Nc1cccc2ccccc12	–	–	–	92.5	–	–
NC(=S)N/N=C\c1ccc(-c2cccc(Cl)c2Cl)o1	–	–	19.5	–	–	–
COc1ccc(OC)c(/C=C/C(=O)OCC(=O)Nc2nnc(-c3ccccc3)o2)c1	·	–	·	·	·	·
Cn1c(CNC(=O)CNC(=O)c2cccc(Cl)c2)cc(=O)n(C)c1=O	–	–	–	–	–	–
Cc1ccc2c(=O)cc(C(F)F)oc2c1	–	–	–	–	–	–
CCOC(=O)CSc1nnc(-c2ccco2)n1-c1ccc(C)cc1	–	–	–	–	–	–
CC1CC(C)CN(CCCNC(=O)c2cc3c(=O)[nH]c4ccccc4c3n2C)C1 (stereo not given)	–	–	–	–	–	12.1
COC(=O)C1=C(C)N(c2ccc(OC)c(OC)c2)C(=O)C1	–	–	19.6	–	–	–
Cc1cccn2c(=O)c3cc(C(=O)NC4CCCCCC4)sc3nc12	–	–	–	55.3	–	–
CC(=O)Nc1c(O)nc(SCC(=O)Nc2c(C)cccc2C)[nH]c1=O	7.3	·	–	–	–	–
COc1ccc(OC)c(NC(=O)c2ccc(Cl)cc2)c1	–	–	48.8	–	–	–
CCCn1c(-c2ccc(F)cc2)n[nH]c1=S	–	–	–	–	–	10
CCN1CCN(C(=O)/C=C/c2ccc(C(C)C)cc2)CC1	·	–	16.8	·	·	·
O=C(NCCN1CCOCC1)c1ccncc1	–	–	–	–	–	–
SMILES	IMP-1 inhibitor	T cell HTS	Fh CTSL1 inh	UBC9 SUMO inh	p-CIP stab down	VIM-2 inh
Cc1ccc(S(=O)(=O)NC2CCSC2=O)cc1C (stereo not given)	·	–	·	·	·	·
O=C(CSc1nc2nc(-c3cccs3)cc(C(F)(F)F)c2c(=O)[nH]1)Nc1ccc(F)c(F)c1	–	–	–	56	–	–
Cc1cccn2c(=O)c3cc(C(=O)NCc4ccco4)c(=N)n(CCc4ccccc4)c3nc12	–	–	–	–	–	–
CCSc1nc(NCCN(C)C)c2c3c(sc2n1)COC(C)(CC)C3 (stereo not given)	–	–	–	–	–	8.5
COC(=O)c1ccccc1NC(=S)NC(=O)c1ccccc1	4.7	–	–	–	–	–
Oc1ccc(Br)cc1-c1n[nH]c(=S)n1Cc1ccccc1	–	–	–	–	–	–

From PubChem
